Reference: paper PMC8485830 (ChemistryOpen, 2021)

What was measured:
Assay in all cases: activity assay, unused NAD+ converted to a fluorescent compound
Format in all cases: biochemical
PARP4 = target: T1, PARP4 (Homo sapiens, UniProt Q9UKK3)
T1 sequence (Q9UKK3 242-573 limits assumed): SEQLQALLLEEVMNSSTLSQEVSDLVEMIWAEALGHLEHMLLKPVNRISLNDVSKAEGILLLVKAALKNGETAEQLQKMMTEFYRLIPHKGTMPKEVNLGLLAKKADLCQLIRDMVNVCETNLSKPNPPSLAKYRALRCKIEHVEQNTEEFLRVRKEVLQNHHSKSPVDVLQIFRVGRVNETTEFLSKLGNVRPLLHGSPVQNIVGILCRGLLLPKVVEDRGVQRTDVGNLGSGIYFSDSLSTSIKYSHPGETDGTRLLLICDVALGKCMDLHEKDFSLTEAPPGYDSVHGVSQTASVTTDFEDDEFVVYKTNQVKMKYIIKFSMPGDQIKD
Summary of the method: (§1)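 PARP3 or PARP4 was expressed as an N-terminal His-tag construct in E. coli Rosetta2 (DE3) in autoinduction TB medium, overnight at 18 °C. It was purified by Ni-affinity followed by size-exclusion chromatography. Activity was read by converting residual NAD+ to a fluorescent product. Inhibitor was tested as half-log dilutions, with reactions in quadruplicate. IC50 was fitted with a four-variable sigmoidal dose–response curve.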

PARP16 = target: T2, PARP16 (Homo sapiens, UniProt Q8N5Y8)
T2 sequence (Q8N5Y8 5-279 limits assumed): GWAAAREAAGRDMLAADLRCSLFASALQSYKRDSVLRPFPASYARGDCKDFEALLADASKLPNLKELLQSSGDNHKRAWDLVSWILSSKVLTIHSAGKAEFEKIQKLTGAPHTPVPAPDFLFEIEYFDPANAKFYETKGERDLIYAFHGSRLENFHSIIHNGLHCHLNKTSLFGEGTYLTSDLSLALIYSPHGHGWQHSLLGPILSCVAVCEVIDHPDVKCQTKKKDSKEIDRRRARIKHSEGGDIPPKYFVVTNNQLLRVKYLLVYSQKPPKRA
Summary of the method: (§2)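 Human PARP12 or PARP16 carrying an N-terminal His tag was expressed in E. coli Rosetta2 (DE3) in autoinduction TB medium, overnight at 18 °C. It was purified by Ni-affinity and size-exclusion chromatography, then the His tag was cleaved with TEV protease. Unused NAD+ was converted to a fluorescent compound. Test compound was given in half-log dilutions, in quadruplicate. IC50 came from a four-variable sigmoidal dose–response fit.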

PARP3 = target: T3, PARP3 (Homo sapiens, UniProt Q9Y6F1)
T3 sequence (Q9Y6F1 1-533): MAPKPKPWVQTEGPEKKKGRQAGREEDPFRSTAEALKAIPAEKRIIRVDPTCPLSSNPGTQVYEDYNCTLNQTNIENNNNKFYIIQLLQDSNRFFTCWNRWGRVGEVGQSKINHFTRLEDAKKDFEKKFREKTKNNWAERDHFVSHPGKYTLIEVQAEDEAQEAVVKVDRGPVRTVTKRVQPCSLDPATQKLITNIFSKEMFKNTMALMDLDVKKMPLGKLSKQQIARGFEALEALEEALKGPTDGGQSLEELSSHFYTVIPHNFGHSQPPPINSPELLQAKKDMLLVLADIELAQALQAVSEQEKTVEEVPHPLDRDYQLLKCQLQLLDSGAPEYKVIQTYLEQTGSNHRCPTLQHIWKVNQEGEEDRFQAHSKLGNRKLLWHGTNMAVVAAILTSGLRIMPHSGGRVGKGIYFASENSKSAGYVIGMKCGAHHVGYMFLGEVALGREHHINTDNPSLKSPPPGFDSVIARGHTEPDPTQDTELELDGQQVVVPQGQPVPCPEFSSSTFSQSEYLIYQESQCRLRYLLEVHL
Summary of the method: as §1

PARP12 = target: T4, PARP12 (Homo sapiens, UniProt Q9H0J9)
T4 sequence (Q9H0J9 489-684 limits assumed): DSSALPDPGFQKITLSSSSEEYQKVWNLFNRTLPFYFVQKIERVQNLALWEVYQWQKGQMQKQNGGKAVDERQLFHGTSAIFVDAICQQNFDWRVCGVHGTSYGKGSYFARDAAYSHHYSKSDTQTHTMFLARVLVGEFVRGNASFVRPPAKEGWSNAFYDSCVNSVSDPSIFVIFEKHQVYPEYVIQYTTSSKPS
Summary of the method: as §2

Structure (SMILES) | IC50 (PARP4) | IC50 (PARP16) | IC50 (PARP3) | IC50 (PARP12)
N#Cc1ccc(Oc2ccc(C(N)=O)cc2)cc1 [compound 10, 4‐(4‐cyanophenoxy)benzamide] | > 100 µM | > 10 µM | > 100 µM | > 10 µM
NC(=O)c1ccc(Oc2cccc(C(N)=O)c2)cc1 [compound 20, 3‐(4‐carbamoylphenoxy)benzamide] | 7 µM | > 10 µM | > 100 µM | > 10 µM
